Results as given in PubChem BioAssay.
Calls of active or inactive are those of the source.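 The calls were made as follows, unless noted: active = inhibition of the reporter signal at or above 50%; inactive = inhibition below 50%.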

Key:
[1] = inhibitors of TNFa-induced NFkB p65 translocation, primary screen, imaging, HUVEC, MLSMR starter and 10KST1 sets (AID 438;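 active = inhibition above 20% together with a positive visual image hit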;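 also: compound added about 3h40 before a 20 min TNFalpha stimulation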;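 as to inhibition: signal is the nuclear over cytoplasmic p65 intensity ratio per well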); conditions: HUVEC TNFa-induced p65 nuclear translocation; cell count: measured here: nuclei count (cytotoxicity indicator), at 2.08 µM; inhibition: at 2 µM, stronger effect = higher value, 0% TNFa-plus-vehicle, 100% no-TNFa wells
[2] = reduction of polyQ htt aggregates in cells – imaging, exon1htt(103Q)mCFP cells, high-content imaging, primary screen (AID 483;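 active = visual image review flags a hit and inhibition of aggregation exceeds 20%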;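 also: compound exposure lasted 3 days before fixation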;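 as to nuclei count: percent of the per-plate median nuclei count of sample wells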); conditions: exon1htt(103Q)mCFP cell line, aggregate imaging, at 2 µM; inhibition of aggregation: stronger effect = higher value; nuclei count: measured here: cell count, toxicity
[3] = endothelial E-selectin expression blockers – imaging, HUVEC, immunofluorescence, MLSMR starter and 10KST1 sets, primary screen (AID 487;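 active = visually confirmed hit in the image check and inhibition above 20%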;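 as to inhibition: signal is fraction of cell area covered by stained E-selectin grains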;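 as to nuclei count: 100% = median nuclei count of all wells on the same plate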); conditions: HUVEC TNFalpha-induced E-selectin immunofluorescence imaging, at 2 µM; inhibition: stronger effect = higher value; nuclei count: measured here: cell number, toxicity
[4] = molecular target: Voltage-gated potassium channel subunit beta-2 (Rattus norvegicus) (UniProt P62483); experiment: inhibitors of rat Kvbeta2 reductase activity – biochemical, NADPH fluorescence, primary screen (AID 622;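 active = fluorescence slope higher than the sample average by over 3 SD, cut at about -0.22 in these data, passing the limit was not always enough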;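 also: slope of raw intensity against log time taken from 70 to 1610 s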); conditions: recombinant KvBeta, 4-cyanobenzaldehyde reduction, at 10 µM, stronger effect = higher value
[5] = molecular target: Voltage-gated potassium channel subunit beta-2 (Rattus norvegicus) (UniProt P62483); experiment: enhancers of rat Kvbeta2 NADPH turnover – biochemical, NADPH fluorescence, primary screen (AID 623;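 active = NADPH fluorescence slope more negative than the mean of all samples by about 3 SD, 99.7% confidence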;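 also: fluorescence intensity change per second fitted from 20 to 320 s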); conditions: Recombinant KvBeta, NADPH fluorescence decrease slope, 10 min; at 10 µM; stronger effect = lower value
[6] = molecular target: Muscarinic acetylcholine receptor M4 (Homo sapiens) (UniProt P08173); experiment: M4-linked GIRK flux change, two-sided – cell-based, HEK293 M4/GIRK, thallium flux, BTC-AM, M4 allosteric agonist project, primary screen (AID 625;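 active = fluorescence slope after compound addition differing from the mean of all tested samples at 99.7% confidence, mostly higher but some lower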;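 also: thallium influx through GIRK channels coupled to M4 in HEK293 cells with BTC-AM dye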); conditions: at 10 µM, actives lie on both sides
Procedure, shortened: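 Assay system: HEK293 cells with M4 receptor and GIRK channels / Controls: carbachol and DMSO controls / Schedule: 1 h dye loading, 2 min kinetic read / Technique: kinetic fluorescence with BTC-AM dye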

[7] = blockers of RIG-like receptor reporter activation – cell-based, Sendai virus stimulus, luciferase, 10K MLSCN set, TLR/RLR signaling modifier project, primary screen (AID 602276;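 active = inhibition at or above 50% at 10 µM; inactive = inhibition below 50%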;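 also: firefly luciferase from ISG56 promoter only with Renilla not read in this screen; 0% = Sendai virus plus DMSO and 100% = medium plus DMSO without virus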); conditions: HEK293 RL24 IRF3 luciferase reporter, at 10 µM, stronger effect = higher value
[8] = TLR3 IRF3 reporter activation blockers – cell-based, poly I:C stimulus, luciferase, 10K MLSCN set, primary screen (AID 602277); conditions: HEK293-TLR3 RL24 IRF3 luciferase reporter, at 10 µM, stronger effect = higher value

Chain of Voltage-gated potassium channel subunit beta-2 (Rattus norvegicus) (P62483 whole entry, looked up): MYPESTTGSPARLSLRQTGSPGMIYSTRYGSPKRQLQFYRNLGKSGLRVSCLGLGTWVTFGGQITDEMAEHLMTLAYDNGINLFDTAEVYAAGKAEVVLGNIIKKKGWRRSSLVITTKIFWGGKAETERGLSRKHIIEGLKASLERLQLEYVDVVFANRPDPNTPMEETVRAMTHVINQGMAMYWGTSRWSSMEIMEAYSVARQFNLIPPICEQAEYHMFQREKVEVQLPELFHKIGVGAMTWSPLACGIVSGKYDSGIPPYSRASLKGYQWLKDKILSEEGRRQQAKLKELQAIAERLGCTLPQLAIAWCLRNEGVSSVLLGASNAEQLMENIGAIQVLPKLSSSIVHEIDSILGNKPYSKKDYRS
Chain of Muscarinic acetylcholine receptor M4 (Homo sapiens) (P08173 whole entry, looked up): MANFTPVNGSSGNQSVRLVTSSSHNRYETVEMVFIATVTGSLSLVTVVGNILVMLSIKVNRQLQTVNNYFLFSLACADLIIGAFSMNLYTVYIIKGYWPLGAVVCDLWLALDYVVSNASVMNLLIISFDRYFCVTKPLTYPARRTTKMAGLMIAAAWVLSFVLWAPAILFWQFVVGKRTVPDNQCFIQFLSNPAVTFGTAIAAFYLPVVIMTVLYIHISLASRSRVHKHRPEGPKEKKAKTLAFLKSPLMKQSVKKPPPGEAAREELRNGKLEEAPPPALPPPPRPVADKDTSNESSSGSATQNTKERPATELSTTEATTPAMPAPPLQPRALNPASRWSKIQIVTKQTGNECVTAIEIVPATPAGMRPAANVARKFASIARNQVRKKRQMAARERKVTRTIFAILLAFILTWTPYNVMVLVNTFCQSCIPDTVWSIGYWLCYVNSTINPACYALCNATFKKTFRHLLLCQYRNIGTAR

SMILES | cell count [1] | inhibition [1] | inhibition of aggregation [2] | nuclei count [2] | inhibition [3] | nuclei count [3] | fluorescence slope [4] | NADPH fluorescence slope [5] | fluorescence slope [6] | inhibition [7] | inhibition [8]
CCOC(=O)c1ccc(NC(=O)CSc2ncccn2)cc1 | 366 | 10.7% (inactive) | -25% (inactive) | 101% | -62.8% (inactive) | 100% | -0.532 (inactive) | -0.000128 (inactive) | 0.0039 (inactive) | -20.7% (inactive) | -63.9% (inactive)
COC(=O)c1c(C)oc2ccc(NS(=O)(=O)c3cccs3)cc12 | 435 | 3.4% (inactive) | 1.4% (inactive) | 99.1% | -85.7% (inactive) | 114% | -0.534 (inactive) | -8.8e-05 (inactive) | 0.0032 (inactive) | 20.8% (inactive) | 10.9% (inactive)
Cc1onc(-c2ccccc2)c1C(=O)N1CCCSC1=Nc1ccccc1 | 665 | 6.5% (inactive) | 12.6% (inactive) | 110% | 29.1% (inactive) | 79.6% | -0.567 (inactive) | -5.7e-05 (inactive) | 0.00639 (inactive) | 10.2% (inactive) | 31.9% (inactive)
CCC(C)N=C1SCC(C)(/C=N/O)S1 (centres undefined) | 367 | -7.2% (inactive) | 16.5% (inactive) | 80.1% | -31.5% (inactive) | 122% | -0.55 (inactive) | -6.5e-05 (inactive) | 0.00292 (inactive) | 9.86% (inactive) | 2.1% (inactive)
CCn1c(SC)nc2c(c1=O)SC(C)C2 (centres undefined) | 570 | -4.9% (inactive) | -5% (inactive) | 112% | -20.6% (inactive) | 118% | -0.432 (inactive) | -8.5e-05 (inactive) | 0.00648 (inactive) | 6.41% (inactive) | 15.1% (inactive)
CC(C)=CC(=O)OCC(=O)NC(=O)NC(C)(C)C | 220 | 13.1% (inactive) | 14.1% (inactive) | 97.7% | 3.9% (inactive) | 98.5% | -0.591 (inactive) | -1.3e-05 (inactive) | 0.00792 (inactive) | -2.29% (inactive) | 9.61% (inactive)
COc1ccc(-c2ccc(CCC(=O)O)n2NC(=O)c2cccs2)cc1 | 645 | -3.5% (inactive) | -1.9% (inactive) | 108% | -35.1% (inactive) | 131% | -0.464 (inactive) | -3.6e-05 (inactive) | 0.00607 (inactive) | 2.14% (inactive) | 42.4% (inactive)
Cc1c(NS(=O)(=O)c2ccc3c(c2)c(=O)n(C)c(=O)n3C)c(=O)n(-c2ccccc2)n1C | 394 | -4.4% (inactive) | -4.4% (inactive) | 124% | -27.8% (inactive) | 115% | -0.412 (inactive) | 0.000112 (inactive) | 0.00512 (inactive) | 11.2% (inactive) | 25% (inactive)
COc1ccc(-n2c(COc3ccccc3)nnc2SCc2ccc(C#N)cc2)cc1 | 687 | -7.7% (inactive) | -21% (inactive) | 56.4% | -58.1% (inactive) | 95.8% | -0.543 (inactive) | -5.8e-05 (inactive) | 0.00479 (inactive) | 3.44% (inactive) | 19.5% (inactive)
Cc1nc2c(=O)oc3ccccc3c2n1-c1ccccc1 | 579 | 2.9% (inactive) | 30.6% (inactive) | 90.3% | 33% (inactive) | 30.7% | -0.519 (inactive) | -3.7e-05 (inactive) | 0.0052 (inactive) | 12.7% (inactive) | 23.7% (inactive)
CC1(C)CC(=O)c2c(O)cc(O)cc2O1 | 652 | -15.6% (inactive) | -5.4% (inactive) | 83.3% | -55.7% (inactive) | 99.8% | -0.482 (inactive) | -4.2e-05 (inactive) | 0.00586 (inactive) | 5.4% (inactive) | -1.77% (inactive)
CCSc1nc(O)c(CC)c(=O)n1C(C)CC (centres undefined) | 304 | 2.1% (inactive) | -3.7% (inactive) | 112% | -56.3% (inactive) | 111% | -0.556 (inactive) | -3.6e-05 (inactive) | 0.00478 (inactive) | -0.896% (inactive) | 4.86% (inactive)
COc1ccc(NC(=O)CSc2nnc(-c3ccncc3)n2CC2CCCO2)c(OC)c1 (centres undefined) | 587 | -6.1% (inactive) | 18.1% (inactive) | 87.6% | -89.2% (inactive) | 119% | -0.575 (inactive) | -1.2e-05 (inactive) | 0.00641 (inactive) | 7.58% (inactive) | 28% (inactive)
O=C(NCc1cccs1)C(Cc1ccccc1)NS(=O)(=O)c1cccs1 (centres undefined) | 469 | -1.7% (inactive) | 0% (inactive) | 108% | -26.1% (inactive) | 111% | -0.437 (inactive) | -0.000238 (active) | 0.00454 (inactive) | 14.7% (inactive) | 15.2% (inactive)
